Test results taken from publication PMC5743405 (International Journal of Oncology, 2017).
Entries after “also recorded” stand apart in the source; their conditions may differ.

How the values were obtained:
[1] = system: GPR92; assay: PathHunter β-arrestin; type: cell-based; conditions: 6 μM
Procedure, shortened: (§1)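 Vendor-run (DiscoveRx) PathHunter enzyme fragment complementation. β-Arrestin carries the EA fragment and the receptor carries ED; recruitment restores β-gal activity, read by chemiluminescence (RLU). Agonist % activity = vehicle-subtracted RLU relative to max control ligand (gpcrMAX) or to vehicle (orphanMAX). Antagonist % inhibition = 100% × (1 − vehicle-subtracted sample RLU / vehicle-subtracted EC80 agonist control RLU).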

[2] = system: NMU1R; assay: PathHunter β-arrestin; type: cell-based; conditions: 6 μM
Procedure, shortened: as §1

[3] = system: PTGFR; assay: PathHunter β-arrestin; type: cell-based; conditions: antagonist mode, 6 μM
[4] = system: ADORA3; assay: PathHunter β-arrestin; type: cell-based; conditions: 6 μM
Procedure, shortened: (§2)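 β-Arrestin recruitment assay: the enzyme acceptor is fused to β-arrestin and the ED fragment to the GPCR. Recruitment restores β-galactosidase, read by chemiluminescence. % activity = 100% × (test − vehicle)/(max control ligand − vehicle). % inhibition = 100% × (1 − (test − vehicle)/(EC80 control − vehicle)). An agonist hit needs >30% activity and RLU > baseline + 3×SD. An antagonist hit needs >35% inhibition and RLU < EC80 RLU − 3×SD.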

[5] = system: CALCRL-RAMP1; assay: PathHunter β-arrestin; type: cell-based; conditions: antagonist mode, 6 μM
Procedure, shortened: as §2

[6] = system: P2RY2; assay: PathHunter β-arrestin; type: cell-based; conditions: 6 μM
Procedure, shortened: (§3)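 β-Arrestin recruitment to GPCR read by β-galactosidase fragment complementation and chemiluminescence. Agonist: % = 100 × (test − vehicle)/(max control ligand − vehicle), hit at >30% and RLU > baseline + 3 SD. Antagonist, against EC80 agonist: % inhibition = 100 × (1 − (test − vehicle)/(EC80 − vehicle)), hit at >35% and RLU < EC80 − 3 SD.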

[7] = system: CNR1; assay: PathHunter β-arrestin; type: cell-based; conditions: antagonist mode, 6 μM
Procedure, shortened: (§4)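 Engineered cells express the receptor fused to one β-galactosidase fragment (ED) and β-arrestin fused to the complementing fragment (EA). Receptor activation recruits β-arrestin, which restores enzyme activity, and this is read by chemiluminescence (RLU). Agonist % activity is 100% × (test − vehicle)/(maximal control ligand − vehicle). Antagonist mode is challenged with an EC80 control agonist, and % inhibition is 100% × (1 − (test − vehicle)/(EC80 − vehicle)). Hits require >30% activity or >35% inhibition, plus a 3×SD RLU margin.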

[8] = system: CRHR1; assay: PathHunter β-arrestin; type: cell-based; conditions: 6 μM
Procedure, shortened: as §4

[9] = system: CCKAR; assay: PathHunter β-arrestin; type: cell-based; conditions: antagonist mode, 6 μM
Procedure, shortened: as §2

[10] = system: ADRB2; assay: PathHunter β-arrestin; type: cell-based; conditions: 6 μM
Procedure, shortened: as §2

[11] = system: BRS3; assay: PathHunter β-arrestin; type: cell-based; conditions: antagonist mode, 6 μM
Procedure, shortened: as §2

[12] = system: EDG3; assay: PathHunter β-arrestin; type: cell-based; conditions: antagonist mode, 6 μM
Procedure, shortened: as §4

[13] = system: LHCGR; assay: PathHunter β-arrestin; type: cell-based; conditions: antagonist mode, 6 μM
Procedure, shortened: as §1

[14] = system: GALR2; assay: PathHunter β-arrestin; type: cell-based; conditions: agonist mode, 6 μM
Procedure, shortened: as §4

[15] = system: MUC5B; assay: RT2 qPCR primer assay, JJ012 cells; type: cell-based, human; conditions: 1 μg/ml PRP-1; heat map, vs nontreated control, technical triplicates
Procedure, shortened: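 RNA extracted from treated and control JJ012 cells, checked by spectrophotometry and reverse transcribed. SYBR Green qPCR with custom primer assays on three samples in technical triplicates. Ct normalized to the average of GAPDH and ACTB. Fold change vs control by 2^−ΔΔCt, shown as a heat map of average Ct.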

[16] = system: GPR103; assay: PathHunter β-arrestin; type: cell-based; conditions: 6 μM
Procedure, shortened: as §1

[17] = system: P2RY4; assay: PathHunter β-arrestin; type: cell-based; conditions: agonist mode, 6 μM
[18] = system: CXCR4; assay: PathHunter β-arrestin; type: cell-based; conditions: 6 μM
Procedure, shortened: as §4

[19] = system: PTGER4; assay: PathHunter β-arrestin; type: cell-based; conditions: 6 μM
Procedure, shortened: as §3

[20] = system: TSHR(L); assay: PathHunter β-arrestin; type: cell-based; conditions: antagonist mode, 6 μM
[21] = system: CHRM2; assay: PathHunter β-arrestin; type: cell-based; conditions: 6 μM
Procedure, shortened: as §4

[22] = system: PROKR2; assay: PathHunter β-arrestin; type: cell-based; conditions: antagonist mode, 6 μM
[23] = system: LTB4R; assay: PathHunter β-arrestin; type: cell-based; conditions: agonist mode, 6 μM
Procedure, shortened: as §1

[24] = system: GPR35; assay: PathHunter β-arrestin; type: cell-based; conditions: 6 μM
Procedure, shortened: as §1

[25] = system: SSTR3; assay: PathHunter β-arrestin; type: cell-based; conditions: 6 μM
Procedure, shortened: as §3

[26] = system: CHRM5; assay: PathHunter β-arrestin; type: cell-based; conditions: 6 μM
Procedure, shortened: as §4

[27] = system: DRD1; assay: PathHunter β-arrestin; type: cell-based; conditions: antagonist mode, 6 μM
Procedure, shortened: as §4

[28] = system: TLR9; assay: western blot, JJ012 cells; type: cell-based, human; conditions: vs untreated control, overnight incubation
[29] = system: TLR1; assay: RT2 qPCR primer assay, JJ012 cells; type: cell-based, human
Procedure, shortened: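 RNA was extracted, checked by spectrophotometry and reverse-transcribed. Custom RT2 SYBR-Green primer assays were run on three samples in technical triplicate. Ct was normalised to mean GAPDH/ACTB, ΔΔCt taken versus control, and fold change = 2^−ΔΔCt.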

[30] = system: CCR10; assay: PathHunter β-arrestin; type: cell-based; conditions: antagonist mode, 6 μM
Procedure, shortened: as §2

[31] = system: F2R; assay: PathHunter β-arrestin; type: cell-based; conditions: agonist mode, 6 μM
Procedure, shortened: as §4

[32] = system: PTHR1; assay: PathHunter β-arrestin; type: cell-based; conditions: 6 μM
Procedure, shortened: as §3

[33] = system: TICAM2 (TRAM); assay: western blot, JJ012 cells; type: cell-based, human; conditions: vs untreated control, overnight incubation

## Proline rich polypeptide 1 [PRP-1]
[1]; agonist mode
  % Activity: 1%
[1]; antagonist mode
  % Inhibition: 12%
[2]; agonist mode
  % Activity: 1%
[2]; antagonist mode
  % Inhibition: −3%
[3]
  % Inhibition: 1%
[4]; agonist mode
  % Activity: 1%
[4]; antagonist mode
  % Inhibition: −3%
[5]
  % Inhibition: 4%
[6]; agonist mode
  % Activity: 2%
[6]; antagonist mode
  % Inhibition: −4%
[7]
  % Inhibition: 2%
[8]; agonist mode
  % Activity: 1%
[8]; antagonist mode
  % Inhibition: 1%
[9]
  % Inhibition: −3%
[10]; agonist mode
  % Activity: 3%
[10]; antagonist mode
  % Inhibition: −3%
[11]
  % Inhibition: 4%
[12]
  % Inhibition: 1%
[13]
  % Inhibition: −15%
[14]
  % Activity: 1%
[15]
  gene expression: high expression; also recorded: the most upregulation after the treatment with 1 μg/ml
[16]; agonist mode
  % Activity: 2%
[16]; antagonist mode
  % Inhibition: 6%
[17]
  % Activity: −1%
[18]; agonist mode
  % Activity: 2%
[18]; antagonist mode
  % Inhibition: 2%
[19]; agonist mode
  % Activity: 1%
[19]; antagonist mode
  % Inhibition: 4%
[20]
  % Inhibition: −4%
[21]; agonist mode
  % Activity: 1%
[21]; antagonist mode
  % Inhibition: −6%
[22]
  % Inhibition: 8%
[23]
  % Activity: 1%
[24]; agonist mode
  % Activity: 1%
[24]; antagonist mode
  % Inhibition: −6%
[25]; agonist mode
  % Activity: 1%
[25]; antagonist mode
  % Inhibition: −5%
[26]; agonist mode
  % Activity: 5%
[26]; antagonist mode
  % Inhibition: −4%
[27]
  % Inhibition: −5%
[28]
  protein expression: no indication of PRP-1 effect
[29]; 10 μg/ml PRP-1, heat map, average Ct, technical triplicates
  gene expression: well expressed
[29]; qRT-PCR
  fold change (∆Ct): did not report significant fold change
[30]
  % Inhibition: −3%
[31]
  % Activity: −2%
[32]; agonist mode
  % Activity: 1%
[32]; antagonist mode
  % Inhibition: −2%
[33]
  protein expression: upregulated in dose-dependent manner
